According to PMC7178755 (Toxicology and applied pharmacology, 2019):

Experiments:
[1] = Plasma toxicokinetics after single gavage administration in rats; assay type: in vivo, Harlan Sprague Dawley rats; details: for bioavailability / Tmax / AUC(0-inf) / Cmax / half-life: rat, po; for bioavailability / Tmax / AUC(0-inf) / Cmax / half-life / Cl1_F / Cl2_F / K12 / K21 / V1_F / V2_F: plasma; for half-life / Cl1_F / Cl2_F / K12 / K21 / V1_F / V2_F: mean (SE)
[2] = Plasma toxicokinetics after single intravenous administration in rats; assay type: in vivo, Harlan Sprague Dawley rats; details: for AUC(0-inf) / Cmax / Vd: Hsd:Sprague Dawley SD, rat, iv, 34 mg/kg
[3] = rat uterotrophic assay; administered orally; ref Conley et al., 2016; cited from earlier work
[4] = free BPAF; rats; single gavage 20 and 100 mg/kg; ref Li et al. (2013); cited from earlier work
[5] = test system: hepatocytes from humans and rodents; details: ref Waidyanatha et al., 2015, cited from earlier work
[6] = Plasma toxicokinetics after single intravenous administration in mice; assay type: in vivo, B6C3F1/N mice; details: for AUC(0-inf) / Cmax / Vd / half-life: B6C3F1/N, mouse, iv, 34 mg/kg; for half-life / Cl1 / Cl2 / K12 / K21 / V1 / V2: free BPAF, 34 mg/kg IV, mean (SE)
[7] = Gavage toxicokinetics, summary statements over rats and mice; assay type: in vivo; details: rat, mouse, plasma, po
Method in brief: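 Single gavage doses in corn oil were given to male and female rats (9–10 wk; 34, 110, 340 mg/kg) and B6C3F1/N mice (10–11 wk; 34 mg/kg), with a 34 mg/kg IV tail-vein reference. Plasma was sampled from 5 min to 48 h. Free and total (enzyme-deconjugated) test compound was quantitated. F = dose-adjusted oral/IV free AUC0−∞; half-life taken as K10 half-life from compartmental fits.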

[8] = rat, sex and strain not specified; ref Halocarbon, 2008; cited from earlier work
[9] = female, Harlan Sprague Dawley (Hsd:Sprague Dawley SD), 34 mg/kg
[10] = female, Hsd:Sprague Dawley SD, 34 mg/kg
[11] = female, Hsd:Sprague Dawley SD, 110 mg/kg
[12] = female, Hsd:Sprague Dawley SD, 340 mg/kg
[13] = free BPAF, female HSD rats, 34 mg/kg gavage
[14] = free BPAF, female rats, 34 mg/kg gavage
[15] = free BPAF, female rats, 110 mg/kg gavage
[16] = free BPAF, female rats, 340 mg/kg gavage
[17] = free BPAF, male rats, 34 mg/kg gavage
[18] = free BPAF, male rats, 110 mg/kg gavage
[19] = free BPAF, male rats, 340 mg/kg gavage
[20] = male, Hsd:Sprague Dawley SD, 34 mg/kg
[21] = male, Hsd:Sprague Dawley SD, 110 mg/kg
[22] = male, Hsd:Sprague Dawley SD, 340 mg/kg
[23] = free BPAF, female rats, 34 mg/kg IV, mean (SE)
[24] = free BPAF, male rats, 34 mg/kg IV, mean (SE)

SMILES: Oc1ccc(C(c2ccc(O)cc2)(C(F)(F)F)C(F)(F)F)cc1 [BPAF, Bisphenol AF]
- bioavailability ([1]; both, Hsd:Sprague Dawley SD): ~1%
- Tmax ([1]; both, Hsd:Sprague Dawley SD, 34 mg/kg): 0.767 to 0.812 h
- AUC(0-inf) [1, 9]: 1.37 µM·h
- Cmax [1, 9]: 142 nM
- bioavailability [1, 9]: 1.02%
- bioavailability ([1]; female, Harlan Sprague Dawley (Hsd:Sprague Dawley SD), 340 mg/kg): 1.06%
- Tmax ([1]; female, Hsd:Sprague Dawley SD): 0.767 to 1.34 h
- AUC(0-inf) [1, 10]: 461 ng·h/mL
- Cmax [1, 10]: 47.4 ng/mL
- Tmax [1, 10]: 0.767 h
- half-life ([1]; female, Hsd:Sprague Dawley SD, 34 mg/kg, Alpha Half-life, free BPAF, female rats, 34 mg/kg gavage): 0.384 h
- half-life ([1]; female, Hsd:Sprague Dawley SD, 34 mg/kg, Beta Half-life, free BPAF, female rats, 34 mg/kg gavage): 8.68 h
- half-life ([1]; female, Hsd:Sprague Dawley SD, 34 mg/kg, K10 Half-Life, free BPAF, female rats, 34 mg/kg gavage): 3.35 h
- AUC(0-inf) [1, 11]: 1470 ng·h/mL
- Cmax [1, 11]: 245 ng/mL
- Tmax [1, 11]: 0.658 h
- AUC(0-inf) [1, 12]: 4810 ng·h/mL
- Cmax [1, 12]: 555 ng/mL
- Tmax [1, 12]: 1.34 h
- Dose-normalized AUC0−∞ [1, 13]: 13.6 (nmol.h/mL)/(mmol/kg)
- Dose-normalized Cmax [1, 13]: 1.406 (nmol/mL)/(mmol/kg)
- Cl1_F [1, 14]: 73.8 (13.3) L/h/kg
- Cl2_F [1, 14]: 350 (4650) L/h /kg
- K12 [1, 14]: 0.981 (31.1) 1/h
- K21 [1, 14]: 0.698 (1.29) 1/h
- V1_F [1, 14]: 357 (6600) L/kg
- V2_F [1, 14]: 502 (5820) L/kg
- Cl1_F [1, 15]: 74.7 (13.4) L/h/kg
- Cl2_F [1, 15]: 194 (503) L/h /kg
- K12 [1, 15]: 1.07 (19.3) 1/h
- K21 [1, 15]: 0.215 (0.115) 1/h
- V1_F [1, 15]: 181 (2810) L/kg
- V2_F [1, 15]: 899 (2050) L/kg
- Cl1_F [1, 16]: 70.7 (94.0) L/h/kg
- Cl2_F [1, 16]: 101 (180) L/h /kg
- K12 [1, 16]: 0.433 (15.4) 1/h
- K21 [1, 16]: 0.0391 (0.0929) 1/h
- V2_F [1, 16]: 2580 (6150) L/kg
- Cl1_F [1, 17]: 85.2 (20.0) L/h/kg
- Cl2_F [1, 17]: 193 (24800) L/h /kg
- K12 [1, 17]: 0.849 (604) 1/h
- K21 [1, 17]: 0.257 (0.137) 1/h
- V1_F [1, 17]: 227 (132000) L/kg
- V2_F [1, 17]: 752 (966600) L/kg
- Cl1_F [1, 18]: 89.1 (52.4) L/h/kg
- Cl2_F [1, 18]: 122 (2520) L/h /kg
- K12 [1, 18]: 0.402 (62.7) 1/h
- K21 [1, 18]: 0.0972 (0.207) 1/h
- V1_F [1, 18]: 304 (41100) L/kg
- V2_F [1, 18]: 1260 (23900) L/kg
- Cl1_F [1, 19]: 70.3 (20.8) L/h/kg
- Cl2_F [1, 19]: 36.9 (1910) L/h /kg
- K12 [1, 19]: 0.156 (49.5) 1/h
- K21 [1, 19]: 0.0814 (0.223) 1/h
- V1_F [1, 19]: 237 (62900) L/kg
- V2_F [1, 19]: 454 (24400) L/kg
- bioavailability ([1]; male, Harlan Sprague Dawley (Hsd:Sprague Dawley SD), 34 mg/kg): 0.88%
- bioavailability ([1]; male, Harlan Sprague Dawley (Hsd:Sprague Dawley SD), 110 mg/kg): 0.84%
- bioavailability ([1]; male, Harlan Sprague Dawley (Hsd:Sprague Dawley SD), 340 mg/kg): 1.07%
- Tmax ([1]; male, Hsd:Sprague Dawley SD): 0.812 to 2.3 h
- AUC(0-inf) [1, 20]: 399 ng·h/mL
- Cmax [1, 20]: 60.7 ng/mL
- Tmax [1, 20]: 0.812 h
- half-life ([1]; male, Hsd:Sprague Dawley SD, 34 mg/kg, Alpha Half-life, free BPAF, male rats, 34 mg/kg gavage): 0.491 h
- half-life ([1]; male, Hsd:Sprague Dawley SD, 34 mg/kg, Beta Half-life, free BPAF, male rats, 34 mg/kg gavage): 10.2 h
- half-life ([1]; male, Hsd:Sprague Dawley SD, 34 mg/kg, K10 Half-Life, free BPAF, male rats, 34 mg/kg gavage): 1.85 h
- AUC(0-inf) [1, 21]: 1230 ng·h/mL
- Cmax [1, 21]: 142 ng/mL
- Tmax [1, 21]: 1.43 h
- AUC(0-inf) [1, 22]: 4830 ng·h/mL
- Cmax [1, 22]: 552 ng/mL
- Tmax [1, 22]: 2.2 h
- AUC(0-inf) ([2]; female): 45300 ng·h/mL
- Cmax ([2]; female): 71500 ng/mL
- Vd ([2]; female): 0.697 L/kg
- Cl1 [2, 23]: 0.751 (0.118) L/h/kg
- K12 [2, 23]: 0.0656 (0.0398) 1/h
- K21 [2, 23]: 0.141 (0.0339) 1/h
- V1 [2, 23]: 0.476 (0.115) L/kg
- V2 [2, 23]: 0.222 (0.0922) L/kg
- Cl1 [2, 24]: 0.753 (0.102) L/h/kg
- Cl2 [2, 24]: 0.0225 (0.00797) L/h /kg
- K12 [2, 24]: 0.0503 (0.0151) 1/h
- K21 [2, 24]: 0.0892 (0.0147) 1/h
- V1 [2, 24]: 0.448 (0.0811) L/kg
- V2 [2, 24]: 0.253 (0.0785) L/kg
- AUC(0-inf) ([2]; male): 45200 ng·h/mL
- Cmax ([2]; male): 75900 ng/mL
- Vd ([2]; male): 0.7 L/kg
- ED50 [3]: 209.1 mg/kg/day
- Tmax (maximum plasma BPAF concentration observed at) [4]: 1 h
- clearance compared with BPA ([5]; hepatocytes from humans and rodents, in vitro): cleared more slowly than BPA
- clearance rank order between species ([5]; hepatocytes in vitro): rat > mouse > human
- AUC(0-inf) ([6]; female): 15800 ng·h/mL
- Cmax ([6]; female): 92300 ng/mL
- Vd ([6]; female): 1.36 L/kg
- half-life ([6]; female, Alpha half-life, female mice): 0.106 h
- half-life ([6]; female, Beta half-life, female mice): 3.03 h
- half-life ([6]; female, K10 Half-Life, female mice): 0.119 h
- Cl1 ([6]; female mice): 2.15 (0.426) L/h/kg
- Cl2 ([6]; female mice): 0.256 (0.108) L/h /kg
- K12 ([6]; female mice): 0.696 (0.190) 1/h
- K21 ([6]; female mice): 0.257 (0.0225) 1/h
- V1 ([6]; female mice): 0.368 (0.129) L/kg
- V2 ([6]; female mice): 0.995 (0.388) L/kg
- Cl1 ([6]; male mice): 4.51 (0.547) L/h/kg
- Cl2 ([6]; male mice): 0.860 (0.324) L/h /kg
- K12 ([6]; male mice): 0.189 (0.0802) 1/h
- K21 ([6]; male mice): 0.227 (0.0304) 1/h
- V1 ([6]; male mice): 4.54 (1.06) L/kg
- V2 ([6]; male mice): 3.78 (1.10) L/kg
- AUC(0-inf) ([6]; male): 7540 ng·h/mL
- Cmax ([6]; male): 7490 ng/mL
- Vd ([6]; male): 8.32 L/kg
- half-life ([6]; male, Alpha half-life, male mice): 0.566 h
- half-life ([6]; male, Beta half-life, male mice): 3.76 h
- half-life ([6]; male, K10 Half-Life, male mice): 0.698 h
- half-life ([7]; Hsd:Sprague Dawley SD (rats), B6C3F1/N (mice)): ≤ 4.22 h
- half-life ([7]; female, Harlan Sprague Dawley (rats) and B6C3F1/N (mice), 34 mg/kg): ~9 h
- oral LD50 [8]: 3400 mg/kg
